ChEMBL document CHEMBL5316295, “Systematic Design of Adenosine Analogs as Inhibitors of a Clostridioides difficile-Specific DNA Adenine Methyltransferase Required for Normal Sporulation and Persistence” (J Med Chem, 2023)
Active and inactive are the calls of the source. No cut-off for these calls is given here.

Key:
[1] = Inhibition of Clostridioides difficile-specific DNA adenine methyltransferase mediated methylation using 5'-CGA TTC AAA AAG TCC CAA G-3' and 3'-GCT AAG TTT TTC AGG GTT C-5' as substrate and SAM as cosubstrate preincubated for 5 mins followed by substrate and cosubstrate addition and measured after 3 mins by MTase glo assay
[2] = molecular target: T1, DNA adenine methylase (Escherichia coli K-12) (UniProt P0AEE8); assay: Inhibition of Escherichia coli Dam using 5'-CCG CGG ATC CTG CT-3' and 3'-GGC GCC TAG GAC GA-5' as substrate and SAM as cosubstrate at 10 uM incubated for 5 mins
T1 sequence (whole entry): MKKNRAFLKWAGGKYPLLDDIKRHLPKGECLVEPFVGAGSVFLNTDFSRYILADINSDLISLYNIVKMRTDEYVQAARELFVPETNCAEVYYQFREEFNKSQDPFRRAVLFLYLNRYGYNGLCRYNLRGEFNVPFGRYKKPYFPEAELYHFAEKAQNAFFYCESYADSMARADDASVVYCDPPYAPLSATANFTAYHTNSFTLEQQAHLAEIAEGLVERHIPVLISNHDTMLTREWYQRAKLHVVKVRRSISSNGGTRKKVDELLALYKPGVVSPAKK
How it was run: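 Conditions were enzyme 0.1 μM, DNA 5 μM, SAM 30 μM, inhibitor 10 μM, at ~22 °C in 50 mM Tris–HCl pH 7.5, 100 mM NaCl, 1 mM DTT, 0.25% DMSO, run 5 min. Substrate and SAM levels were above K_M.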

[3] = molecular target: METTL3/METTL14 (Homo sapiens) (UniProt Q86U44+Q9HCE5); assay: Inhibition of human METTL3/METTL14 using 5'-AAC AGA AUG GGA CUG UUC-3' as substrate and SAM as cosubstrate at 10 uM incubated for 15 mins; assay type: protein-complex assay
How it was run: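 Under CamA conditions (100 mM NaCl) the assay ran 15 min with 10 μM inhibitor. An alternative condition used 0.1 μM enzyme, 10 μM ssRNA, 20 μM SAM in 50 mM HEPES pH 7.5, 5 mM NaCl, 1 mM DTT, 0.25% DMSO for 10 min.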

[4] = molecular target: METTL5-TRM112 (Homo sapiens) (UniProt Q9UI30+Q9NRN9); assay: Inhibition of human METTL5/TRM112 using 5'-UCG UAA CAA GGU UU-3' as substrate and SAM as cosubstrate at 10 uM incubated for 1 hr; assay type: protein-complex assay
How it was run: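 Enzyme 0.1 μM with 5 μM RNA, 30 μM SAM and 10 μM inhibitor at ~22 °C in 50 mM Tris–HCl pH 7.5, 100 mM NaCl, 1 mM DTT, 0.25% DMSO. PCIF1 run 15 min with capped RNA; MettL5-Trm112 run 1 h with ssRNA.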

[5] = molecular target: T2, RNA N(6)-adenosine-methyltransferase METTL16 (Homo sapiens) (UniProt Q86W50); assay: Inhibition of human METTL16 using 5'-GGUUGGCGUAGGCUACAGAGAAGCCAACC-3' as substrate and SAM as cosubstrate at 10 uM incubated for 15 mins
T2 sequence (whole entry): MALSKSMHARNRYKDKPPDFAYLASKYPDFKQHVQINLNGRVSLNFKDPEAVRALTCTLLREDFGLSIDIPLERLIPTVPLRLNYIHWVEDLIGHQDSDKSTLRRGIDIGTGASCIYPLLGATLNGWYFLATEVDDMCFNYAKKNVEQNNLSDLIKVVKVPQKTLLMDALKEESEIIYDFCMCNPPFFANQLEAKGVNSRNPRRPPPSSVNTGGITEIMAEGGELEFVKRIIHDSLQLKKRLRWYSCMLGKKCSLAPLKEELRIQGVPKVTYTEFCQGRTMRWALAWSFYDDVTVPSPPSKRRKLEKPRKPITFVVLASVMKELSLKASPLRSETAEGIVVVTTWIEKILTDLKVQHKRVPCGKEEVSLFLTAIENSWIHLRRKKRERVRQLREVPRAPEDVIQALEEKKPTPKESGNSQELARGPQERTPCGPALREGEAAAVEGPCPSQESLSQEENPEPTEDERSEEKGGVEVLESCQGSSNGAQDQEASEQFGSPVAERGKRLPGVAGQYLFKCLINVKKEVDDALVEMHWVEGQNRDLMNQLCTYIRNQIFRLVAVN
How it was run: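 Under CamA buffer conditions (30 μM SAM) the assay ran 15 min with ssRNA hairpin substrate and 10 μM inhibitor. A separate condition used 0.4 μM enzyme, 5 μM RNA, 160 μM SAM in 20 mM Tris–HCl pH 8.0, 400 mM NaCl, 1 mM DTT, 0.25% DMSO for 30 min.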

[6] = molecular target: Histone-lysine N-methyltransferase, H3 lysine-79 specific (Homo sapiens) (UniProt Q8TEK3); assay: Inhibition of human DOT1L using oligonucleosome as substrate and 3H-SAM as cosubstrate at 10 uM pretreated with compound for 20 mins in presence of oligonucleosome followed by cosubstrate addition and measured after 1 hr; settings: time 80.0 min
How it was run: (§1)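 Enzymes (DOT1L 1 nM; EZH2, G9a, PRMT1 5 nM) mixed with substrate (0.05 mg/mL oligonucleosomes for DOT1L; 0.05 mg/mL core histone for EZH2; 5 μM H3 1–21 peptide for G9a; 5 μM H4 for PRMT1). Compound (10 μM) added for 20 min at room temperature, then 1 μM ³H-SAM for 1 h at 30 °C; filter-paper read-out. Triplicates, mean ± SD.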

[7] = molecular target: Protein arginine N-methyltransferase 1 (Homo sapiens) (UniProt Q99873); assay: Inhibition of PRMT1 (unknown origin) using histone H4 as substrate and 3H-SAM as cosubstrate at 10 uM pretreated with compound for 20 mins in presence of histone H4 followed by cosubstrate addition and measured after 1 hr; settings: time 80.0 min; how it was run: as §1
Chain of Protein arginine N-methyltransferase 1 (Homo sapiens) (Q99873 whole entry, looked up): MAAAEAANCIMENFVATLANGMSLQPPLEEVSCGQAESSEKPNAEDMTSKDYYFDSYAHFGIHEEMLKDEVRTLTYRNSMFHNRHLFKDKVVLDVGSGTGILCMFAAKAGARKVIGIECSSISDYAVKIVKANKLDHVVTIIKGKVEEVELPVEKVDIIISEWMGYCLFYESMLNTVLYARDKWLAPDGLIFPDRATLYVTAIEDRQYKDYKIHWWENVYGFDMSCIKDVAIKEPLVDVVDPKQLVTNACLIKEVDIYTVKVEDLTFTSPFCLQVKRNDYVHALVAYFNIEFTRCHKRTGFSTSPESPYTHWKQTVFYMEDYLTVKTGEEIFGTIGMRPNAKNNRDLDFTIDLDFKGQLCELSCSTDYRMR

Chain of Histone-lysine N-methyltransferase, H3 lysine-79 specific (Homo sapiens) (Q8TEK3 whole entry, looked up): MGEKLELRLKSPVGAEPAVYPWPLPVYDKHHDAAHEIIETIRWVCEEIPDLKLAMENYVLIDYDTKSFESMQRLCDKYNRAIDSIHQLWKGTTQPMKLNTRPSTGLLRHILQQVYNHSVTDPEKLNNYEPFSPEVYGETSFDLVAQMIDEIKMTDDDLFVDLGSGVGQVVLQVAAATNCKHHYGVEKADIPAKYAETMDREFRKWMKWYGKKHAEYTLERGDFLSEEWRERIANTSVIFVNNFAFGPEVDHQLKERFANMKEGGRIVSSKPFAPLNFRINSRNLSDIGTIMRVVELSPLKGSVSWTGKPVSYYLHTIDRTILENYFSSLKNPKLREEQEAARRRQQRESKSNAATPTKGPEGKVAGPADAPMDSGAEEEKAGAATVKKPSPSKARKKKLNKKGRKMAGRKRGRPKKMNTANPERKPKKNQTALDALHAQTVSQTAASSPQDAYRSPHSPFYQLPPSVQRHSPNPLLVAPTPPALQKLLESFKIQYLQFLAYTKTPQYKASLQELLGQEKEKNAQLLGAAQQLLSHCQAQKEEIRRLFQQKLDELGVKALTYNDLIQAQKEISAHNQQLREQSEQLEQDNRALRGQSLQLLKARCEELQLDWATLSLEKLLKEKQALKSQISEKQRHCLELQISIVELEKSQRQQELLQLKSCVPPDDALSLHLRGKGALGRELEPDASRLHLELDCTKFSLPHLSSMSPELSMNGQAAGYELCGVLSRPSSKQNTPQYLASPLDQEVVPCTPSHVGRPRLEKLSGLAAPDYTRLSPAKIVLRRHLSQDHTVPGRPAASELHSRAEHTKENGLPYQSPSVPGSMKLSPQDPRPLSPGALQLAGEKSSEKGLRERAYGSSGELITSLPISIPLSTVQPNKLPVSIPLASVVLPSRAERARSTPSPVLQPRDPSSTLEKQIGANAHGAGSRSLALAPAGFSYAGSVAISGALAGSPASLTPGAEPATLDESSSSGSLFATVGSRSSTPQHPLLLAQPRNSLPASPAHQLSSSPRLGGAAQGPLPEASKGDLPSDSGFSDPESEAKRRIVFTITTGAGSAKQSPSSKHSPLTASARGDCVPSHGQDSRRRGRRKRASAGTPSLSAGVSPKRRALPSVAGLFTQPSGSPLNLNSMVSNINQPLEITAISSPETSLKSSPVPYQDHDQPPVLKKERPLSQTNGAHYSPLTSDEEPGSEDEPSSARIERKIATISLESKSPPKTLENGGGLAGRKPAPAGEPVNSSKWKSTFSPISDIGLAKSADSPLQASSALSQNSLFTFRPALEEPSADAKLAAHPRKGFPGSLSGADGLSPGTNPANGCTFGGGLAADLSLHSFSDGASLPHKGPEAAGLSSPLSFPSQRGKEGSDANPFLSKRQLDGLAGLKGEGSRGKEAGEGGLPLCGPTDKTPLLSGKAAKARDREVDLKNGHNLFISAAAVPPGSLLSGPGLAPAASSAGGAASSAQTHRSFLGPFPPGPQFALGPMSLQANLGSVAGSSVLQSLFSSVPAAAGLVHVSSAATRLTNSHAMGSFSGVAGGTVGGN

CC(C)(C)OC(=O)N1CCC(CCNc2ncnc3c2ncn3[C@@H]2O[C@H](CO)[C@@H](O)[C@H]2O)CC1
IC50 [1]: 0.71 µM | inhibition [2]: inactive | inhibition [3]: inactive | inhibition [4]: inactive | inhibition [5]: inactive | inhibition [6]: inactive | inhibition [7]: inactive

OC[C@H]1O[C@@H](n2cnc3c(NCCCc4ccc(O)cc4)ncnc32)[C@H](O)[C@@H]1O
IC50 [1]: 0.51 µM | inhibition [2]: inactive | inhibition [3]: inactive | inhibition [4]: inactive | inhibition [5]: inactive | inhibition [6]: inactive | inhibition [7]: inactive

CC(C)(C)OC(=O)N1CCC(CCCNc2ncnc3c2ncn3[C@@H]2O[C@H](CO)[C@@H](O)[C@H]2O)CC1
IC50 [1]: 0.39 µM | inhibition [2]: inactive | inhibition [3]: inactive | inhibition [4]: inactive | inhibition [5]: inactive | inhibition [6]: inactive | inhibition [7]: inactive
